What was measured:
OVCAR-5 = test: Growth inhibition of human OVCAR5 cells at 10 uM relative to control; assay type: functional; details: read-out: GI
Method in brief: (§1)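 Each cell line in a 60-line human tumour panel exposed to one 10 μM concentration. Growth inhibition percentage computed as 100 minus the percentage activity relative to control.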

OVCAR-3 = test: Growth inhibition of human OVCAR3 cells at 10 uM relative to control; assay type: functional; details: read-out: GI; method in brief: as §1
UACC-62 = test: Growth inhibition of human UACC62 cells at 10 uM relative to control; assay type: functional; details: read-out: GI
Method in brief: (§2)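 Single-dose screen across the 60-cell-line human tumor panel at 10 μM. Growth inhibition is reported as a percentage, taken as 100 minus the % growth relative to untreated control.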

UACC-257 = test: Growth inhibition of human UACC257 cells at 10 uM relative to control; assay type: functional; details: read-out: GI; method in brief: as §2
SK-MEL-5 = test: Growth inhibition of human SK-MEL-5 cells at 10 uM relative to control; assay type: functional; details: read-out: GI; method in brief: as §1
MDA-MB-435 = test: Growth inhibition of human MDA-MB-435 cells at 10 uM relative to control; assay type: functional; details: read-out: GI; method in brief: as §1
SK-MEL-28 = test: Growth inhibition of human SK-MEL-28 cells at 10 uM relative to control; assay type: functional; details: read-out: GI; method in brief: as §1
Malme-3M = test: Growth inhibition of human MALME-3M cells at 10 uM relative to control; assay type: functional; details: read-out: GI; method in brief: as §1
U-251 = test: Growth inhibition of human U251 cells at 10 uM relative to control; assay type: functional; details: read-out: GI; method in brief: as §2
SNB-19 = test: Growth inhibition of human SNB19 cells at 10 uM relative to control; assay type: functional; details: read-out: GI; method in brief: as §2
SNB-75 = test: Growth inhibition of human SNB75 cells at 10 uM relative to control; assay type: functional; details: read-out: GI; method in brief: as §2
SF-539 = test: Growth inhibition of human SF539 cells at 10 uM relative to control; assay type: functional; details: read-out: GI; method in brief: as §1
SW-620 = test: Growth inhibition of human SW620 cells at 10 uM relative to control; assay type: functional; details: read-out: GI; method in brief: as §2
HT-29 = test: Growth inhibition of human HT-29 cells at 10 uM relative to control; assay type: functional; details: read-out: GI; method in brief: as §1
KM12 = test: Growth inhibition of human KM12 cells at 10 uM relative to control; assay type: functional; details: read-out: GI; method in brief: as §1
HCT-15 = test: Growth inhibition of human HCT15 cells at 10 uM relative to control; assay type: functional; details: read-out: GI; method in brief: as §1
A549 = test: Growth inhibition of human A549 cells at 10 uM relative to control; assay type: functional; details: read-out: GI; method in brief: as §1
EKVX = test: Growth inhibition of human EKVX cells at 10 uM relative to control; assay type: functional; details: read-out: GI; method in brief: as §1
RPMI-8226 = test: Growth inhibition of human RPMI8226 cells at 10 uM relative to control; assay type: functional; details: read-out: GI; method in brief: as §1
SR = test: Growth inhibition of human SR cells at 10 uM relative to control; assay type: functional; details: read-out: GI; method in brief: as §2
K562 = test: Growth inhibition of human K562 cells at 10 uM relative to control; assay type: functional; details: read-out: GI; method in brief: as §1
CCRF-CEM = test: Growth inhibition of human CCRF-CEM cells at 10 uM relative to control; assay type: functional; details: read-out: GI; method in brief: as §1
Mus musculus [1] = species: Mus musculus; test: Protective index, ratio of TD50 for mouse to ED50 for pentylenetetrazol-induced seizure in mouse; assay type: functional
Method in brief: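 Mice. Index is TD50/ED50. TD50 is the dose causing minimal neurological toxicity in 50% of mice in the Chimney test. ED50 is the dose protecting 50% of mice against pentylenetetrazole-induced seizures. Both are estimated from testing at several doses.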

[2] = Toxicity in ip dose mouse assessed as mortality; assay type: organism-based; details: in vivo
Method in brief: (§3)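 In mice, LD50 is the dose causing 50% mortality. ED50 is the dose protecting 50% of mice against pentylenetetrazole-induced seizures. Therapeutic index = LD50/ED50.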

[3] = Therapeutic index, ratio of LD50 for mouse to ED50 for pentylenetetrazol-induced seizure in mouse; assay type: organism-based; details: in vivo, read-out: Ratio LD50/ED50; method in brief: as §3
[4] = Neurotoxicity in ip dosed mouse assessed as impaired motor coordination administered 30 mins prior to test by chimney test; assay type: toxicity, organism-based; details: in vivo
Method in brief: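 Mice, Chimney test. TD50 is the dose that produces minimal neurological toxicity (impaired motor coordination) in 50% of animals, estimated from testing at several doses.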

Mus musculus [5] = test: Anticonvulsant activity in ip dosed mouse assessed as protection against pentylenetetrazol-induced seizure administered 30 min prior to pentylenetetrazol-challenge measured after 60 mins; assay type: functional
Method in brief: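 Mice received several doses for quantification. ED50 taken as the dose protecting 50% of mice against pentylenetetrazol-induced seizures.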

Mus musculus [6] = test: Anticonvulsant activity in mouse assessed as protection against maximal electroshock-induced seizure at 1 mmol/kg, ip administered 30 min prior to maximal electroshock-challenge measured after 60 mins relative to control; assay type: functional
Mus musculus [7] = test: Anticonvulsant activity in mouse assessed as protection against strychnine-induced seizure at 1 mmol/kg, ip administered 30 min prior to strychnine-challenge measured after 60 mins relative to control; assay type: functional
Mus musculus [8] = test: Anticonvulsant activity in mouse assessed as protection against pentylenetetrazol-induced seizure at 1 mmol/kg, ip administered 30 min prior to pentylenetetrazol-challenge measured after 60 mins relative to control; assay type: functional
BT-549 = test: Growth inhibition of human BT549 cells at 10 uM relative to control; assay type: functional; details: read-out: GI; method in brief: as §1
MCF7 = test: Growth inhibition of human MCF7 cells at 10 uM relative to control; assay type: functional; details: read-out: GI; method in brief: as §1
PC-3 = test: Growth inhibition of human PC3 cells at 10 uM relative to control; assay type: functional; details: read-out: GI; method in brief: as §1
UO-31 = test: Growth inhibition of human UO31 cells at 10 uM relative to control; assay type: functional; details: read-out: GI; method in brief: as §2
CAKI-1 = test: Growth inhibition of human CAKI-1 cells at 10 uM relative to control; assay type: functional; details: read-out: GI; method in brief: as §1
ACHN = test: Growth inhibition of human ACHN cells at 10 uM relative to control; assay type: functional; details: read-out: GI; method in brief: as §1
A498 = test: Growth inhibition of human A498 cells at 10 uM relative to control; assay type: functional; details: read-out: GI; method in brief: as §1

Compound `CCOC(=O)Nc1ccc2c(=O)n(-c3ccccc3C)c(C)nc2c1` has an inhibition of growth at 10 µM (OVCAR-5) of 3.2%, an inhibition of growth at 10 µM (OVCAR-3) of 3.8% and an inhibition of growth at 10 µM (UACC-62) of 15.8%. It also gave an inhibition of growth at 10 µM (UACC-257) of 7%, an inhibition of growth at 10 µM (SK-MEL-5) of 2.4% and an inhibition of growth at 10 µM (MDA-MB-435) of 41.6%. The inhibition of growth at 10 µM (SK-MEL-28) was 1.72%, the inhibition of growth at 10 µM (Malme-3M) was 5.4% and the inhibition of growth at 10 µM (U-251) was 4.5%. It also gave an inhibition of growth at 10 µM (SNB-19) of 5.7%, an inhibition of growth at 10 µM (SNB-75) of 21.3% and an inhibition of growth at 10 µM (SF-539) of 17.2%. For the same compound, the inhibition of growth at 10 µM (SW-620) was 2%, the inhibition of growth at 10 µM (HT-29) was 7.8% and the inhibition of growth at 10 µM (KM12) was 12%. The inhibition of growth at 10 µM (HCT-15) was 6.4%, the inhibition of growth at 10 µM (A549) was 3% and the inhibition of growth at 10 µM (EKVX) was 11.6%. For the same compound, the inhibition of growth at 10 µM (RPMI-8226) was 6.5%, the inhibition of growth at 10 µM (SR) was 24.1% and the inhibition of growth at 10 µM (K562) was 6.2%. The inhibition of growth at 10 µM (CCRF-CEM) was 2.2%, the “Ratio TD50/ED50” value (Mus musculus [1]) was 2.4 and the LD50 [2] was 1930 µmol/kg. The selectivity ratio [3] was 2.6, the TD50 at 0.5 h [4] was 1780 µmol/kg and the ED50 (Mus musculus [5]) was 740 µmol/kg. It also gave an Activity (Mus musculus [6]) of 100%, an Activity (Mus musculus [7]) of 0% and an Activity (Mus musculus [8]) of 100%. For the same compound, the inhibition of growth at 10 µM (BT-549) was 3.5%, the inhibition of growth at 10 µM (MCF7) was 5% and the inhibition of growth at 10 µM (PC-3) was 11.2%. It also gave an inhibition of growth at 10 µM (UO-31) of 24.1%, an inhibition of growth at 10 µM (CAKI-1) of 5.3% and an inhibition of growth at 10 µM (ACHN) of 4%. For the same compound, the inhibition of growth at 10 µM (A498) was 4%.

— ChEMBL document CHEMBL1955778, “Design and synthesis of novel 7-aminoquinazoline derivatives: antitumor and anticonvulsant activities” (Bioorg Med Chem Lett, 2012)
